# Rce1 inhib: inhibitors of yeast Ras-converting enzyme; yeast membranes, quenched prenylated peptide cleavage fluorescence; calls only; Q03530; hit rate 0.27% among 290,000; AID 2563;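 active means fall in fluorescence gain of 50% or more versus controls, with final raw signal at or below 3038400; inconclusive means same 50% fall but final raw signal above 3038400; inactive means fall in fluorescence gain under 50%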
# Target sequence (Q03530 whole entry, looked up): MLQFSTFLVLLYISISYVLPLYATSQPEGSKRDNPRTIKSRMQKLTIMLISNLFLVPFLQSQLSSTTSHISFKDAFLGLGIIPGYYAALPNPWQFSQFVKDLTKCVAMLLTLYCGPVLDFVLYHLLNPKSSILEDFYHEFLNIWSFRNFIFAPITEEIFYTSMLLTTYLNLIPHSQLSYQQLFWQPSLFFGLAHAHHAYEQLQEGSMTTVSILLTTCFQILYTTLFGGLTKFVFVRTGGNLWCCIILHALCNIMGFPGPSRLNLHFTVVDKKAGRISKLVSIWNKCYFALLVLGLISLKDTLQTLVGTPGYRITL
# TAAR1 agonist: agonists of human TAAR1; activation, % at 3 µM; hit rate 0.99% among 360,000; CHO RD-HGA16 TAAR1, Fluo-8 calcium fluorescence; vehicle wells 0%, saturating PEA agonist 100%; Q96RJ0;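 active means activation above the mean activation of all test compounds in the run plus 3 SD, cut at about 38% in these data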
# Target sequence (Q96RJ0 whole entry, looked up): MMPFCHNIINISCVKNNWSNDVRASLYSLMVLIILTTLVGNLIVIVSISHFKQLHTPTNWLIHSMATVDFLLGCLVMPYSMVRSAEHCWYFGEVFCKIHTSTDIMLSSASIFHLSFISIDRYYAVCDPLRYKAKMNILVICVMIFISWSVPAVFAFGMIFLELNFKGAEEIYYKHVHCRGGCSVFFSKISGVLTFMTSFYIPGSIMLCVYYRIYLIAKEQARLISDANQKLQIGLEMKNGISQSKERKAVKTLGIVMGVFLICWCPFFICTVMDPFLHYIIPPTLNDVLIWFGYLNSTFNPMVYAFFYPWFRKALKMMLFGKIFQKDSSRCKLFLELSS
#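 Repeats: no replicates (n 1) | Material: CHO-derived RD-HGA16 cells with stable Gα16 and human TAAR1 | Technique: Kinetic Fluo-8 calcium fluorescence | Schedule: 17-24 h seeding, 75 min 37 °C dye, 30 min RT | Evaluation: % activation from peak over basal fluorescence ratio, DMSO-to-PEA scaled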
# Platelet DG rel: modulates dense granule release in human platelets. human platelet-rich plasma, SFLLRN dense granule ATP release, luminescence. inhibition, %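 (compounds screened at 7.5 µM in platelet-rich plasma)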. hit rate 0.22% among 300,000. AID 1663;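 active means mean replicate score, as percent of positive control, at or above 50; inconclusive means mean below 50 but at least one replicate at or above 50; inactive means mean and every replicate below 50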
# VLA-4 inh: inhibition in a human VLA-4 binding assay; hit rate 0.2% among 330,000; AID 2557; inhibition, % (about 7 µM as worked out from the volumes in the protocol); P13612; VLA-4 expressing cells, ligand binding flow cytometry; in the data active means inhibition above about 50%
# TAAR1 antag: antagonists of human TAAR1; inhibition, % at 3 µM; CHO RD-HGA16 TAAR1, Fluo-8 calcium fluorescence, antagonist; hit rate 1.5% among 360,000; Q96RJ0;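 active means inhibition above a per-plate cutoff, the mean inhibition of test compounds on that plate plus 3 SD, cut at about 49% in these data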
#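 Material: CHO RD-HGA16 cells bearing hTAAR1; compound dosing: one-point dosing, 3 µM nominal final; schedule: dye loading 75 min at 37 °C, then 30 min room temperature; measured by: calcium fluorescence with Fluo-8; control set: vehicle and agonist controls; replication: n of 1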
# Numbers stand for hits; n = inactive; u = inconclusive; x = not tested or not shown; + = active, no number. A selection: hits, their analogues and other compounds. The true share with any hit is near 2.6%.
SMILES,Rce1 inhib,TAAR1 agonist,Platelet DG rel,VLA-4 inh,TAAR1 antag
OC(c1ccc(F)c(F)c1)c1nc(-c2ccc(F)c(Cl)c2)cs1 (centres undefined),x,n,x,x,n
CCN(c1ccccc1)S(=O)(=O)c1ccc(C(=O)Nc2ccc(C)cn2)cc1,n,n,n,n,n
CCOc1ccc(NC(=O)CN(C)C(=O)c2cccc3ccccc23)cc1OCC,x,n,x,x,n
Cc1ccc(S(=O)(=O)c2ccsc2NC(=O)c2ccccc2)cc1,x,n,x,x,n
CCCn1c(NC(=O)c2ccc([N+](=O)[O-])o2)nc2ccccc21,n,n,n,n,n
Cc1ccc(O)c(C2=Nc3ccccc3N=C(c3ccc([N+](=O)[O-])cc3)C2)c1,n,41,n,n,n
CN(C)CCCN(C(=O)c1ccc(S(=O)(=O)N2CCc3ccccc32)cc1)c1nc2ccc(Cl)cc2s1,n,n,n,n,n
O=[N+]([O-])c1cccc(-c2nc(-c3cccs3)c(-c3cccs3)[nH]2)c1,n,n,n,n,58.3
COc1ccc(N2C(=O)C(Cl)=C(Nc3ccccc3OC)C2=O)cc1,n,n,n,n,n
CCCCNC(=O)C1(C)CCN1C(=O)c1cccnc1Oc1ccccc1 (centres undefined),x,n,x,x,n
COc1ccc(OC)c(C=C2CCc3ccccc3C2=O)c1,x,n,x,x,n
CCN(CC)S(=O)(=O)c1cc(NC(=O)c2cc(-c3ccccn3)nc3ccccc23)ccc1C,n,n,n,n,55.2
CCN1/C(=C/c2ccc3cc(C)ccc3[n+]2CC)Sc2ccccc21,n,n,n,x,55.8
Cc1nc2n[nH]c(N)c2c2c1CCCC2,n,n,n,n,n
CC(NC(=O)Nc1ccc(Cl)c(Cl)c1)C(c1ccccc1)N1CCOCC1 (centres undefined),n,57.0,n,n,n
CC1=C(C(=O)N(C(C)C)C(C)C)CC(CC(=O)NCCc2ccccn2)C(=O)N1Cc1ccc(F)cc1 (centres undefined),x,37.8,x,x,n
COc1cc(OC)cc(C(=O)Nc2ccc(C(=O)Nc3ccccc3OC)cc2)c1,x,n,x,n,56
COc1ccc(N2C(=O)c3cccc4c(N(C)CCO)ccc(c34)C2=O)cc1,n,n,n,n,n
CCN(Cc1ccccc1)C(=O)c1cc(-c2ccc(OC)c(OC)c2)nc2ccccc12,n,n,n,n,67.3
COc1ccccc1NS(=O)(=O)c1cccc(NC(=O)CCNC(=O)c2ccccc2OC)c1,x,n,x,n,57
CC(C(=O)O/N=C(\N)c1ccccn1)c1ccc([N+](=O)[O-])cc1 (centres undefined),n,n,n,n,n
Cc1ccccc1NC(=O)CCN1CCN(CCO)CC1,n,n,n,n,n
Cc1nc2cc(NC(=O)c3ccc(S(=O)(=O)N(C)c4ccccc4)cc3)ccc2o1,n,n,n,n,51
NCc1csc(Nc2cc(Oc3ccccc3)ncn2)n1,x,n,x,x,n
COc1ccc(C(=O)Nc2ccc(Cl)c(S(=O)(=O)Nc3ccccc3OC)c2)cc1,n,n,n,n,n
SMILES,Rce1 inhib,TAAR1 agonist,Platelet DG rel,VLA-4 inh,TAAR1 antag
CC(C)(C)OC(=O)N1C[C@H](O)C[C@H]1C(=O)OCC(=O)c1ccc([N+](=O)[O-])cc1,n,n,n,n,n
COc1ccc(NC(=O)c2ccc(Cl)c(S(=O)(=O)N3CCc4ccccc4C3)c2)cn1,n,n,n,n,66
c1ccc(CN2c3ccccc3-c3nc4ccccc4n3C2c2ccccn2)cc1 (centres undefined),n,n,n,n,55
CCCNNC(=O)C(O)(c1ccccc1)c1ccccc1,n,n,n,n,n
Cc1cc(NC(=O)C(C)SCC(=O)N(C)CC(=O)Nc2ccc(Br)cc2C)no1 (centres undefined),n,n,n,n,n
CNc1ncnc2c1ncn2[C@H]1CN(Cc2ccncc2)C[C@@H](CO)O1,x,n,x,x,n
CC(C)CC1C(=O)N(Cc2cn(CCC3OCCCO3)nn2)CCS(=O)(=O)N1Cc1ccc(-c2ccc(Cl)cc2)cc1 (centres undefined),x,n,x,x,n
O=C(O)CCCC[C@@H]1SC[C@@H]2NC(=O)N[C@@H]21,+,n,n,n,n
CCCc1nnc(NC(=O)Cn2c(=O)sc3ccccc32)s1,n,46.0,n,n,n
Cc1ncc(CO)n1Cc1ccc(Cl)cc1,x,n,x,x,n
Cc1nc2ccccc2c2oc(C(=O)N3CCC(C)CC3)cc12,n,n,n,n,n
CC(C)N(C(=O)c1nn(C)c2c1CSc1ccccc1-2)C1CCCCC1,n,n,n,n,n
CCN(Cc1ccccc1)Cc1nc(CCc2ccccc2)no1,n,n,n,n,n
O=S(=O)(NCCOc1ccccc1F)c1ccc(Cl)cc1F,x,n,x,n,n
O=C1NC(=S)S/C1=C/c1ccc(N2CCOCC2)o1,n,x,n,n,x
C/C=C(/C)C(=O)O[C@H]1[C@@H](O)c2c(ccc3ccc(=O)oc23)OC1(C)C,+,n,n,n,n
CCOC(=O)Cn1c(=NC(=O)CSC(C)=O)sc2ccccc21,n,n,87.1,n,n
O=C(NCC1CCN(Cc2ccccc2F)CC1)Nc1cccc(Br)c1,n,n,n,n,n
Cc1cc(OCC(=O)Nc2ncn[nH]2)ccc1Cl,x,n,x,n,n
CN(C)CCOC(=O)C1(c2ccccc2)CCCC1,n,n,66.3,n,n
CC(=O)c1c(C)[nH]c(C(=O)OCC(=O)Nc2cccc(S(=O)(=O)N3CCCC3)c2)c1C,n,n,n,n,50
Cc1ccc(Cn2c(CCNc3nc(-c4ccc(Cl)c([N+](=O)[O-])c4)cs3)nc3cc(C(=O)NCCCO)ccc32)cc1,n,n,n,n,55
COc1ccc(-c2ccc3c(n2)CCCN3S(=O)(=O)c2ccc(OC)cc2)cc1,x,n,x,x,n
O=C(c1cnc2n(c1=O)CCS2)N1CCN(C(c2ccccc2)c2ccc(Cl)cc2)CC1 (centres undefined),+,x,n,n,x
COc1ccc(OC)c(NC(=O)CCn2cccc2)c1,n,n,n,n,n
SMILES,Rce1 inhib,TAAR1 agonist,Platelet DG rel,VLA-4 inh,TAAR1 antag
Cc1cc2c3c(c1)C1(SCC(=O)N1c1ccc(F)cc1)C(=O)N3C(C)(C)CC2C (centres undefined),n,48,n,n,n
CC(NC(=O)C1CCC(C(C)(C)C)CC1)C(c1ccccc1)N1CCOCC1 (centres undefined),n,n,n,n,n
COc1ccc(S(=O)(=O)/N=C2\C=C(Nc3ccc(O)cc3)C(=O)c3ccccc32)cc1,n,n,n,n,51
Cc1ccccc1CN(c1ccc(C(=O)N2CCc3ccccc3C2)cc1)S(C)(=O)=O,n,n,n,n,51
COc1ccc(N2C(=O)C(Cl)=C(Nc3ccccc3O)C2=O)cc1,x,n,n,n,49
CCc1cccc(CC)c1N1C(=O)C2=C(SCCCS2)C1=O,x,40,x,x,n
CN(CC(=O)Nc1ccccc1Br)C(=O)c1cc2c(s1)CCCCC2,n,n,n,n,n
